The source made the active and inactive calls. No cut-off for these calls is given here.
Experiments:
Fusobacterium nucleatum [1] = assay: Inhibition of Fusobacterium nucleatum ATCC 25586 AI-2 assessed as decrease in biofilm formation at 0.02 to 0.2 uM
Fusobacterium nucleatum [2] = assay: Inhibition of Fusobacterium nucleatum AI-2-mediated biofilm formation of Fusobacterium nucleatum ATCC 25586 assessed as biofilm biomass at 2 uM incubated for 48 hrs under anaerobic condition by confocal laser scanning microscopic method (reference value: 2.99 um'3/um'2)
Fusobacterium nucleatum [3] = assay: Inhibition of Fusobacterium nucleatum AI-2-mediated biofilm formation of Fusobacterium nucleatum ATCC 25586 assessed as biofilm average depth at 2 uM incubated for 48 hrs under anaerobic condition by confocal laser scanning microscopic method (reference value: 5.37 um)
Fusobacterium nucleatum [4] = assay: Inhibition of Fusobacterium nucleatum AI-2-mediated biofilm formation of Porphyromonas gingivalis ATCC 33277 assessed as biofilm biomass at 2 uM incubated for 48 hrs under anaerobic condition by confocal laser scanning microscopic method (reference value: 3.73 um'3/um'2)
Fusobacterium nucleatum [5] = assay: Inhibition of Fusobacterium nucleatum AI-2-mediated biofilm formation of Porphyromonas gingivalis ATCC 33277 assessed as biofilm average depth at 2 uM incubated for 48 hrs under anaerobic condition by confocal laser scanning microscopic method (reference value: 4.87 um)
Fusobacterium nucleatum [6] = assay: Inhibition of Fusobacterium nucleatum AI-2-mediated biofilm formation of Tannerella forsythia ATCC 43037 assessed as biofilm biomass at 2 uM incubated for 48 hrs under anaerobic condition by confocal laser scanning microscopic method (reference value: 4.05 um'3/um'2)
Fusobacterium nucleatum [7] = assay: Inhibition of Fusobacterium nucleatum AI-2-mediated biofilm formation of Tannerella forsythia ATCC 43037 assessed as biofilm average depth at 2 uM incubated for 48 hrs under anaerobic condition by confocal laser scanning microscopic method (reference value: 5.29 um)
Fusobacterium nucleatum [8] = assay: Inhibition of Fusobacterium nucleatum AI-2-mediated biofilm formation of Fusobacterium nucleatum ATCC 25586 assessed as biofilm formation at 2 uM incubated for 48 hrs under anaerobic condition by crystal violet staining-based assay (reference value: 100%); parameters: scale not given: the % may be the effect or the level left
In short: (§1)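 Crystal-violet biofilm assay on glass slips in 24-well plates with 10% (v/v) F. nucleatum AI-2 and compound at 0.002–2 mM. Inocula were F. nucleatum 2 × 10^7, P. gingivalis 2 × 10^8 and T. forsythia 2 × 10^8 bacteria/mL, held 48 h anaerobically (10% H2, 10% CO2, 80% N2). Slips were washed three times with PBS, stained with 1% crystal violet for 10 min, destained with acetone–alcohol (20:80) and read at A595.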

Porphyromonas gingivalis = assay: Inhibition of Porphyromonas gingivalis ATCC 33277 planktonic growth at […] incubated for 48 hrs under anaerobic condition by spectrophotometric method; format: organism-based
In short: (§2)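 F. nucleatum, P. gingivalis or T. forsythia were grown planktonically for 48 h at 37 °C under anaerobic conditions with compound at 2 mM. Growth was monitored by absorbance at 600 nm.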

Fusobacterium nucleatum [9] = assay: Inhibition of Fusobacterium nucleatum AI-2-mediated biofilm formation of Porphyromonas gingivalis ATCC 33277 assessed as biofilm formation at 2 uM incubated for 48 hrs under anaerobic condition by crystal violet staining-based assay (reference value: 100%); parameters: scale not given: the % may be the effect or the level left; in short: as §1
Fusobacterium nucleatum [10] = assay: Inhibition of Fusobacterium nucleatum AI-2-mediated biofilm formation of Tannerella forsythia ATCC 43037 assessed as biofilm formation at 2 uM incubated for 48 hrs under anaerobic condition by crystal violet staining-based assay (reference value: 100%); parameters: scale not given: the % may be the effect or the level left; in short: as §1
Fusobacterium nucleatum [11] = assay: Inhibition of Fusobacterium nucleatum ATCC 25586 planktonic growth at […] incubated for 48 hrs under anaerobic condition by spectrophotometric method; format: organism-based; in short: as §2
Tannerella forsythia = assay: Inhibition of Tannerella forsythia ATCC 43037 planktonic growth at […] incubated for 48 hrs under anaerobic condition by spectrophotometric method; format: organism-based; in short: as §2
THP-1 [12] = assay: Cytotoxicity against human THP1 cells assessed as effect on cell viability at 2 uM incubated for 24 hrs by CCK8 assay; format: cell-based; conditions: thp-1, 24 h
In short: (§3)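 Cells in 96-well plates were exposed to compound for 24 h, with viability read by CCK-8 against a non-treated control. THP-1 (RPMI 1640, 10% FBS) was seeded at 1 × 10^5 cells/well and treated directly. HGFs (DMEM, 10% FBS) at 2 × 10^4 and HOK-16B (keratinocyte basal medium) at 5 × 10^4 cells/well were treated after reaching 85% confluence. Runs were done three times in triplicate.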

[13] = Cytotoxicity against human gingival fibroblasts assessed as effect on cell viability at 2 uM incubated for 24 hrs by CCK8 assay; in short: as §3
[14] = Cytotoxicity against human HOK16B assessed as effect on cell viability at 2 uM incubated for 24 hrs by CCK8 assay; in short: as §3
THP-1 [15] = assay: Effect on host cell immune response in human THP1 cells assessed as upregulation of IL-6 mRNA expression at 2 uM after 24 hrs by RT-PCR method; format: ADME, cell-based; conditions: thp-1, 24 h
In short: (§4)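 THP-1 cells (1 × 10^6 cells/well) or HGFs (2 × 10^5 cells/well) in 6-well plates were incubated 24 h at 37 °C with or without compound, with LPS as comparator. Total RNA (1 µg) was reverse-transcribed, and IL-6 and IL-8 mRNA were quantified by SYBR Green real-time PCR (40 cycles of 95 °C for 15 s and 60 °C for 1 min). Runs were done three times in triplicate.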

THP-1 [16] = assay: Effect on host cell immune response in human THP1 cells assessed as upregulation of IL-8 mRNA expression at 2 uM after 24 hrs by RT-PCR method; format: ADME, cell-based; conditions: thp-1, 24 h; in short: as §4
[17] = Effect on host cell immune response in human gingival fibroblasts assessed as upregulation of IL-6 mRNA expression at 2 uM after 24 hrs by RT-PCR method; format: ADME; in short: as §4
[18] = Effect on host cell immune response in human gingival fibroblasts assessed as upregulation of IL-8 mRNA expression at 2 uM after 24 hrs by RT-PCR method; format: ADME; in short: as §4
Vibrio harveyi = assay: Effect on Vibrio harveyi BB170 planktonic growth at 2 incubated for 9 hrs under aerobic condition by spectrophotometric method; parameters: concentration or dose not given beside the values; conditions: in vitro
Fusobacterium nucleatum [19] = assay: Inhibition of Fusobacterium nucleatum ATCC 25586 AI-2 assessed as decrease in biofilm formation at 0.2 to 2 uM

## CCCOc1cccc2c1C(=O)OC2=C(Br)Br
Fusobacterium nucleatum [1]
  inhibition: inactive

## CCCCOc1ccc2c(c1)C(=C(Br)Br)OC2=O
Fusobacterium nucleatum [1]
  inhibition: inactive

## CCCCCOc1ccc2c(c1)C(=C(Br)Br)OC2=O
Fusobacterium nucleatum [1]
  inhibition: inactive

## Cc1cccc2c1C(=O)OC2=C(Br)Br
Fusobacterium nucleatum [1]
  inhibition: Active
Fusobacterium nucleatum [2]
  Activity: 0.32 um3/um2
Fusobacterium nucleatum [3]
  Activity: 1.72 µm
Fusobacterium nucleatum [4]
  Activity: 0.27 um3/um2
Fusobacterium nucleatum [5]
  Activity: 1.97 µm
Fusobacterium nucleatum [6]
  Activity: 0.88 um3/um2
Fusobacterium nucleatum [7]
  Activity: 2.41 µm
Fusobacterium nucleatum [8]
  Activity: 33.2%
Porphyromonas gingivalis
  growth inhibition (GI): Non-Toxic
Fusobacterium nucleatum [9]
  Activity: 29.3%
Fusobacterium nucleatum [10]
  Activity: 53.5%
Fusobacterium nucleatum [11]
  growth inhibition (GI): Non-Toxic
Tannerella forsythia
  growth inhibition (GI): Non-Toxic
THP-1 [12]
  Activity: Non-Toxic
[13]
  Activity: Non-Toxic
[14]
  Activity: Non-Toxic
THP-1 [15]
  Activity: Non-Toxic
THP-1 [16]
  Activity: Non-Toxic
[17]
  Activity: Non-Toxic
[18]
  Activity: Non-Toxic
Vibrio harveyi
  Activity: Non-Toxic

## O=C1OC(=C(Br)Br)C2=C1CCCC2
Fusobacterium nucleatum [1]
  inhibition: inactive

## Cc1ccc2c(c1)C(=C(Br)Br)OC2=O
Fusobacterium nucleatum [1]
  inhibition: Active
Fusobacterium nucleatum [2]
  Activity: 0.38 um3/um2
Fusobacterium nucleatum [3]
  Activity: 1.87 µm
Fusobacterium nucleatum [4]
  Activity: 0.29 um3/um2
Fusobacterium nucleatum [5]
  Activity: 2.05 µm
Fusobacterium nucleatum [6]
  Activity: 0.59 um3/um2
Fusobacterium nucleatum [7]
  Activity: 1.94 µm
Fusobacterium nucleatum [8]
  Activity: 32.1%
Porphyromonas gingivalis
  growth inhibition (GI): Non-Toxic
Fusobacterium nucleatum [9]
  Activity: 34.7%
Fusobacterium nucleatum [10]
  Activity: 33.5%
Fusobacterium nucleatum [11]
  growth inhibition (GI): Non-Toxic
Tannerella forsythia
  growth inhibition (GI): Non-Toxic
THP-1 [12]
  Activity: Non-Toxic
[13]
  Activity: Non-Toxic
[14]
  Activity: Non-Toxic
THP-1 [15]
  Activity: Non-Toxic
THP-1 [16]
  Activity: Non-Toxic
[17]
  Activity: Non-Toxic
[18]
  Activity: Non-Toxic
Vibrio harveyi
  Activity: Non-Toxic

## O=C1OC(=C(Br)Br)C2CCCCC12 (stereo unspecified)
Fusobacterium nucleatum [1]
  inhibition: inactive

## CCCCCOc1cccc2c1C(=O)OC2=C(Br)Br
Fusobacterium nucleatum [1]
  inhibition: inactive

## O=C1OC(=C(Br)Br)C2=C1CCC2
Fusobacterium nucleatum [1]
  inhibition: inactive

## CCOc1cccc2c1C(=O)OC2=C(Br)Br
Fusobacterium nucleatum [1]
  inhibition: inactive

## CCCOc1ccc2c(c1)C(=C(Br)Br)OC2=O
Fusobacterium nucleatum [1]
  inhibition: inactive

## CCCCOc1cccc2c1C(=O)OC2=C(Br)Br
Fusobacterium nucleatum [1]
  inhibition: inactive

## CCOc1ccc2c(c1)C(=C(Br)Br)OC2=O
Fusobacterium nucleatum [1]
  inhibition: inactive

## O=C1C=C(Br)/C(=C/Br)O1
Fusobacterium nucleatum [1]
  inhibition: Active
Fusobacterium nucleatum [2]
  Activity: 0.42 um3/um2
Fusobacterium nucleatum [3]
  Activity: 2.02 µm
Fusobacterium nucleatum [4]
  Activity: 0.3 um3/um2
Fusobacterium nucleatum [5]
  Activity: 2.05 µm
Fusobacterium nucleatum [6]
  Activity: 0.77 um3/um2
Fusobacterium nucleatum [7]
  Activity: 2.18 µm
Fusobacterium nucleatum [8]
  Activity: 55.6%
Fusobacterium nucleatum [9]
  Activity: 39.2%
Fusobacterium nucleatum [10]
  Activity: 47.4%
THP-1 [15]
  Activity: Toxic
THP-1 [16]
  Activity: Toxic
[18]
  Activity: Toxic
Vibrio harveyi
  Activity: Toxic

## O=C1OC(=C(Br)Br)C2CCCC12 (stereo unspecified)
Fusobacterium nucleatum [19]
  inhibition: Active
Fusobacterium nucleatum [1]
  inhibition: Active
Fusobacterium nucleatum [2]
  Activity: 0.39 um3/um2
Fusobacterium nucleatum [3]
  Activity: 1.82 µm
Fusobacterium nucleatum [4]
  Activity: 0.31 um3/um2
Fusobacterium nucleatum [5]
  Activity: 2.05 µm
Fusobacterium nucleatum [6]
  Activity: 0.93 um3/um2
Fusobacterium nucleatum [7]
  Activity: 2.27 µm
Fusobacterium nucleatum [8]
  Activity: 38.8%
Porphyromonas gingivalis
  growth inhibition (GI): Non-Toxic
Fusobacterium nucleatum [9]
  Activity: 48.4%
Fusobacterium nucleatum [10]
  Activity: 57.8%
Fusobacterium nucleatum [11]
  growth inhibition (GI): Non-Toxic
Tannerella forsythia
  growth inhibition (GI): Non-Toxic
THP-1 [12]
  Activity: Non-Toxic
[13]
  Activity: Non-Toxic
[14]
  Activity: Non-Toxic
THP-1 [15]
  Activity: Non-Toxic
THP-1 [16]
  Activity: Non-Toxic
[17]
  Activity: Non-Toxic
[18]
  Activity: Non-Toxic
Vibrio harveyi
  Activity: Non-Toxic

## O=C1OC(=C(Br)Br)c2ccccc21
Fusobacterium nucleatum [19]
  inhibition: Active
Fusobacterium nucleatum [1]
  inhibition: inactive
